Laboratory results taken from ChEMBL document CHEMBL2034831, “Quinazoline-tyrphostin as a new class of antitumor agents, molecular properties prediction, synthesis and biological testing” (Eur J Med Chem, 2012).

Key:
Type in all cases: functional, cell-based
MCF7 = assay: Cytotoxicity against human MCF7 cells after 3 days by MTT assay; conditions: MCF7, 72 h
Method in brief: (§1)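 Cells kept in RPMI-1640 with 10% calf serum. Exponentially growing cells seeded at 4 × 10⁴ cells/mL, then medium replaced with fresh medium holding test compound (controls got solvent only). After incubation, MTT added for a further 4 h at 37 °C and formazan dissolved in DMSO. Read by OD. %inhibition = (OD control − OD test)/OD control × 100. Compounds giving ≥70% inhibition in a one-dose prescreen were serially diluted (0.06–0.002 range) for IC50.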

HepG2 = assay: Cytotoxicity against human HepG2 cells after 3 days by MTT assay; conditions: HepG2, 72 h; method in brief: as §1
HeLa = assay: Cytotoxicity against human HeLa cells after 3 days by MTT assay; conditions: 72 h; method in brief: as §1

| SMILES | IC50 (MCF7) | IC50 (HepG2) | IC50 (HeLa) |
| --- | --- | --- | --- |
| Cc1ccc2nc(C)n(NC(=O)CC#N)c(=O)c2c1 | 40 µM | 55 µM | 30 µM |
| Cc1ccc2nc(C)n(NC(=O)/C(C#N)=C/c3ccccc3)c(=O)c2c1 | 9 µM | 14 µM | 13 µM |
| Cc1ccc(/C=C(\C#N)C(=O)Nn2c(C)nc3ccc(C)cc3c2=O)cc1 | 10 µM | 12 µM | 9 µM |
| Cc1ccc2nc(C)n(NC(=O)/C(C#N)=C/c3ccc(Cl)cc3)c(=O)c2c1 | 12 µM | 9 µM | 12 µM |
| Cc1ccc2nc(C)n(NC(=O)/C(C#N)=C/c3ccc([N+](=O)[O-])cc3)c(=O)c2c1 | 12 µM | 10 µM | 15 µM |
| Cc1ccc2nc(C)n(NC(=O)/C(C#N)=C/c3cccc(O)c3)c(=O)c2c1 | 15 µM | 14 µM | 14 µM |
| Cc1ccc2nc(C)n(NC(=O)/C(C#N)=C/c3ccc(O)cc3)c(=O)c2c1 | 14 µM | 13 µM | 13 µM |
| Cc1ccc2nc(C)n(NC(=O)/C(C#N)=C/c3ccc(O)c(O)c3)c(=O)c2c1 | 8 µM | 8 µM | 8 µM |
| Cc1ccc2nc(C)n(NC(=O)c3cc4ccccc4oc3=N)c(=O)c2c1 | 17 µM | 23 µM | 38 µM |
| Cc1ccc2nc(C)n(-n3c(N)cc(N)c(C#N)c3=O)c(=O)c2c1 | 10 µM | 17 µM | 15 µM |
| Cc1ccc2nc(C)n(-n3c(O)cc(N)c(C#N)c3=O)c(=O)c2c1 | 26 µM | 41 µM | 45 µM |
| Cc1ccc2nc(C)n(-n3c(N)c(C#N)c(-c4ccccc4)c(C#N)c3=O)c(=O)c2c1 | 8 µM | 10 µM | 5 µM |
| CCOC(=O)c1c(-c2ccccc2)c(C#N)c(=O)n(-n2c(C)nc3ccc(C)cc3c2=O)c1N | 17 µM | 52 µM | 21 µM |
| Cc1ccc2nc(C)n(NC(=O)c3sc(N)c(C#N)c3N)c(=O)c2c1 | 10 µM | 15 µM | 15 µM |
| CCOC(=O)c1c(N)sc(C(=O)Nn2c(C)nc3ccc(C)cc3c2=O)c1N | 16 µM | 22 µM | 23 µM |
| Cc1ccc2nc(C)n(NC(=O)c3sc4c(c3N)CCCC4)c(=O)c2c1 | 18 µM | 22 µM | 31 µM |
| Cc1ccc2nc(C)n(NC(=O)c3sc(=S)n(-c4ccccc4)c3N)c(=O)c2c1 | 13 µM | 27 µM | 35 µM |
| Cc1ccc2nc(C)n(NC(=O)c3sc(=S)n(Cc4ccccc4)c3N)c(=O)c2c1 | 10 µM | 32 µM | 26 µM |
| Cc1ccc2nc(C)n(NC(=O)/C(C#N)=N/Nc3ccccc3)c(=O)c2c1 | 19 µM | 12 µM | 79 µM |
| Cc1ccc2nc(C)n(NC(=O)/C(C#N)=N/Nc3ccc(S(N)(=O)=O)cc3)c(=O)c2c1 | 9 µM | 9 µM | 12 µM |
| COc1cccc2c1C(=O)c1c(O)c3c(c(O)c1C2=O)C[C@@](O)(C(=O)CO)C[C@@H]3O[C@H]1C[C@H](N)[C@H](O)[C@H](C)O1 [DOXORUBICIN] | – | 9 µM | 8 µM |
